Source: PMC8173612 (ACS Omega, 2021)
Converted amounts (≈) assume the structure as drawn. Where two headings read alike, the source gives them in different places.

Columns and labels:
[1] = Solubility screening of selected solvents; assay type: physicochemical
Method in brief: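 Solvent screen in 2-propanol, tetrahydrofuran, cyclohexane and toluene. Solubility of each test compound was determined in each neat solvent at room temperature and at 0 °C. Values are reported in mg/mL.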

[2] = in deionized water, cyclohexane, petroleum ether, and hexane; cited from earlier work
[3] = solvent cyclohexane, RT (25-30 °C)
[4] = tetrahydrofuran, 0 °C, organic solvent or mixture, thermodynamic from solid
[5] = tetrahydrofuran, organic solvent or mixture, thermodynamic from solid
[6] = toluene, 0 °C, organic solvent or mixture, thermodynamic from solid
[7] = toluene, organic solvent or mixture, thermodynamic from solid
[8] = solvent 2-propanol, RT (25-30 °C)

solubility ([1]; 2-propanol, 0 °C, organic solvent or mixture, thermodynamic from solid) | solubility ([1]; 2-propanol, organic solvent or mixture, thermodynamic from solid) | solubility ([1]; solvent cyclohexane, 0 °C) | solubility [1, 3] | solubility [1, 4] | solubility [1, 5] | solubility [1, 6] | solubility [1, 7] | solubility ([1]; solvent 2-propanol, 0 °C) | solubility [1, 8] | solubility ([1]; solvent tetrahydrofuran, 0 °C) | solubility ([1]; solvent tetrahydrofuran, RT (25-30 °C)) | solubility ([1]; solvent toluene, RT (25-30 °C)) | Compound | solubility [2]
25.4 mg/mL (≈ 91.3 mM) | 46.5 mg/mL (≈ 167 mM) | insoluble | insoluble | 105 mg/mL (≈ 377 mM) | 170 mg/mL (≈ 610 mM) | 42.9 mg/mL (≈ 154 mM) | 44.3 mg/mL (≈ 159 mM) | – | – | – | – | – | O=P(c1ccccc1)(c1ccccc1)c1ccccc1 [TPPO, Triphenylphosphine oxide] | almost insoluble
– | – | insoluble | insoluble | – | – | – | – | 13.3 mg/mL | 60.4 mg/mL | 61.0 mg/mL | 157.5 mg/mL | 23.2 mg/mL | CC(C)OC(=O)NNC(=O)OC(C)C.O=P(c1ccccc1)(c1ccccc1)c1ccccc1 [TPPO-H2DIAD, triphenylphosphine oxide-1,2-isopropylhydrazine dicarboxylate] | –
– | – | insoluble | insoluble | 101 mg/mL (≈ 277 mM) | 124 mg/mL (≈ 342 mM) | 42.1 mg/mL (≈ 116 mM) | 46.7 mg/mL (≈ 128 mM) | insoluble | insoluble | – | – | – | CC(C)(C)OC(=O)N1C[C@@H](F)C[C@H]1CON1C(=O)c2ccccc2C1=O [compound-6, tert-Butyl (2S,4S)-2-{[(1,3-Dioxo-1,3-dihydro-2H-isoindol-2-yl)oxy]methyl}-4-fluoro-pyrrolidine-1-carboxylate] | –
